The results in this text go back to ChEMBL document CHEMBL4732102, “Sustainable, three-component, one-pot procedure to obtain active anti-flavivirus agents” (Eur J Med Chem, 2021).

A short description of series [1]: Selectivity index, ratio of CC50 for human Huh-7 cells to EC50 for Zika virus H/PF/2013 infected in human Huh-7 cells. The series is classed as toxicity, cell-based. Particulars: read-out: Ratio CC50/EC50.
A short description of series [2]: Selectivity index, ratio of CC50 for human Huh-7 cells to EC50 for dengue virus 2 EDEN 3295 infected in human Huh-7 cells. The series is classed as toxicity, cell-based. The following applies: read-out: Ratio CC50/EC50.
The subject of series [3] is dengue virus type 2. As to the kind of experiment: Inhibition of Dengue virus 2 full length NS5 RNA-dependent RNA polymerase assessed as reduction in de novo initiation activity at 30 uM incubated for 1 hr relative to control. Summed up:
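De novo initiation assay: 100 nM full-length DENV-2 NS5 with 100 nM in vitro transcribed DENV-2 5'UTR-3'UTR RNA, 20 µM each of ATP, GTP and UTP, and 5 µM Atto-CTP. Buffer Tris-HCl pH 7.5 with KCl, 1 mM MgCl2, 0.3 mM MnCl2, Triton X-100 and 10 µM cysteine. Compound at 30 µM; 1 h at 37 °C. Read-out by alkaline phosphatase-released AttoPhos fluorescence (422/566 nm).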

For series [4], the system named is Zika virus. Put plainly: Antiviral activity against Zika virus H/PF/2013 infected in human Huh-7 cells assessed as reduction in virus replication at 10 uM incubated for 24 hrs by plaque reduction assay relative to control. The series is classed as functional. Set-up: scale not given: the % may be the effect or the level left. Summed up: (§1)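 Huh-7 cells (1 × 10^5 seeded) infected 1 h at 37 °C with DENV-2 EDEN3295 (MOI 0.3) or ZIKV H/PF/2013 (MOI 0.5). Infected cells then treated at a single 10 µM concentration, 24 h for ZIKV and 48 h for DENV-2. Clarified supernatant titred by BHK-21 plaque assay. Viral titre reduction expressed as percent inhibition.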
On the technique in general: Plaques are areas of infected cells; plaque reduction assays count them against a control.

The test system of series [5] is dengue virus type 2. As to the kind of experiment: Antiviral activity against dengue virus 2 EDEN 3295 infected in human Huh-7 cells assessed as reduction in virus replication incubated for 48 hrs by plaque reduction assay. The series is classed as functional, organism-based. Particulars: EDEN 3295, Huh-7, 48 h. The essentials: (§2)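 Huh-7 cells (1 × 10^5 seeded) infected 1 h at 37 °C with ZIKV H/PF/2013 at MOI 0.5 or DENV-2 EDEN3295 at MOI 0.3. Dose–response treatment from 0.01 to 100 µM followed, 24 h for ZIKV and 48 h for DENV-2. Supernatant titre measured by BHK-21 plaque assay. EC50 taken from a sigmoidal fit of titre versus concentration; average ± SE of one experiment in duplicate.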

The subject of series [6] is dengue virus type 2. As to the kind of experiment: Inhibition of Dengue virus 2 full length NS5 RNA-dependent RNA polymerase assessed as reduction in elongation activity at 30 uM incubated for 1 hr relative to control. Summed up:
(§3)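 Elongation (primer-dependent) assay: 100 nM full-length DENV-2 NS5, 100 nM U30-3'UTR template and 3 µM Atto-ATP in 50 mM Tris-HCl pH 7.5, 10 mM KCl, 0.5 mM MnCl2, Triton and 10 µM cysteine. Run 1 h at 37 °C; stopped with alkaline phosphatase and AttoPhos fluorescence read at 422/566 nm. Single point at 30 µM; IC50 is average ± SE of one experiment in duplicate.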

Series [7] in a line: Inhibition of Dengue virus 2 full length NS5 RNA-dependent RNA polymerase assessed as reduction in elongation activity incubated for 1 hr. Further details: species or system dengue virus type 2. The essentials: as §3
A short description of series [8]: (§4) Cytotoxicity against human Huh-7 cells assessed as reduction in cell viability incubated for 48 hrs by celltiter glo luminescent assay. Particulars: Huh-7 cells. The series is classed as cell-based. The essentials: (§5)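 Huh-7 cells (2 × 10^4 seeded, DMEM with 10% FBS) exposed to compound for 48 h at 37 °C. Viability read by CellTiter-Glo luminescence as percent of untreated control. CC50 derived from the viability curve.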
(In general: ATP-based viability assays read luminescence as a measure of living cells.)

For series [9], the system named is Zika virus. As to the kind of experiment: Antiviral activity against Zika virus H/PF/2013 infected in human Huh-7 cells assessed as reduction in virus replication incubated for 24 hrs by plaque reduction assay. The series is classed as functional, organism-based. The following applies: H/PF/2013, Huh-7, 24 h. Summed up:
as §2

Series [10] concerns dengue virus type 2. As to the kind of experiment: Antiviral activity against dengue virus 2 EDEN 3295 infected in human Huh-7 cells assessed as reduction in virus replication at 10 uM incubated for 48 hrs by plaque reduction assay relative to control. Set-up: scale not given: the % may be the effect or the level left. The series is classed as functional. The essentials: as §1

For the next series, the system named is Huh-7. Described as §4. The following applies: huh-7, 48 h. The series is classed as cell-based. Summed up:
as §5

Calls of active or inactive are those of the source. The calls are words filed in the database; no cut-off is given here. Bounds are passed on as bounds.

Consider `C#C[C@@]1(O)[C@H](O)[C@@H](CO)O[C@H]1n1ccc2c(N)ncnc21`, for which the selectivity ratio in [1] is > 100; in [2], 100.
As to `O=C(NCC1(C(=O)O)CC1)c1cc(-c2ccccc2)c(=O)n2c1sc1ccc(OC3CCCCC3)cc12`, the inhibition (commonly the percentage by which the read-out fell short of the control) was 68.1% with dengue virus type 2 [3] and 96.7% in the series on dengue virus type 2 [6]. Also, in the series on Zika virus [4], the Activity was 15.8%. Besides, in the series with dengue virus type 2 [5], the EC50 (in general, the concentration giving half of the maximal effect) worked out at 7.5 µM. In addition, the IC50 (commonly the concentration that gives 50% inhibition) in series [7] (read-out: IC50) was 17.8 µM. Moreover, the CC50 (usually the concentration that lowers cell viability or growth by half) at 48 h in series [8] stood at 100 µM. In addition, the selectivity ratio in [2] is 13.3.
For the compound `C[C@H](CO)NC(=O)c1cc(-c2ccccc2)c(=O)n2c1sc1ccc(OC3CCCCC3)cc12`, the inhibition result in the series with dengue virus type 2 [3] is “inactive”. Further, the selectivity ratio turned out to be 2.4 in series [1] and 3 in series [2]. In addition, the EC50 with dengue virus type 2 [5] was found to be 5.8 µM; with Zika virus [9] it was 7.3 µM. Further, the inhibition in the series on dengue virus type 2 [6] was 42.7%. Moreover, in [7], the half-maximal inhibitory concentration (IC50) entry is “Not Active”. In series [8], the CC50 at 48 h was 17.9 µM.
For `O=C(O)C1CCN(C(=O)c2cc(-c3ccccc3)c(=O)n3c2sc2ccc(OC4CCCCC4)cc23)C1` (racemic), the inhibition in the series with dengue virus type 2 [3] is 11%; with dengue virus type 2 [6], 64.6%. For the same compound, the values for the selectivity ratio in [1] and in [2] were > 12.2 and > 15.6, respectively. Moreover, the EC50 with dengue virus type 2 [5] was 6.4 µM; in the series on Zika virus [9] it was 8.2 µM. For the same compound, in series [7], the IC50 result is “Not Active”. For the same compound, the CC50 at 48 h in series [8] is > 100 µM.
Take `O=C(c1cc(-c2ccccc2)c(=O)n2c1sc1ccc(OC3CCCCC3)cc12)N1CCCC(O)C1` (racemic): the inhibition entry in the series with dengue virus type 2 [3] is “inactive”. The values for the selectivity ratio in series [1] and in series [2] were 2 and 17, respectively. The results for the EC50 in the series with dengue virus type 2 [5] and in the series on Zika virus [9] were 1.3 µM and 11.1 µM, respectively. The inhibition in the series with dengue virus type 2 [6] came out at 36.9%. The half-inhibitory concentration (IC50) result in series [7] was “Not Active”. The CC50 at 48 h in series [8] was determined as 22.2 µM.
For the compound `O=C(O)C1CCCN(C(=O)c2cc(-c3ccccc3)c(=O)n3c2sc2ccc(OC4CCCCC4)cc23)C1` (racemic), the Activity in the series with dengue virus type 2 [10] turned out to be 65.3%; with Zika virus [4], 26.3%. In the series with dengue virus type 2 [3], the inhibition result is “inactive”. The inhibition in the series with dengue virus type 2 [6] amounted to 64.9%. The IC50 result in series [7] is given as “Not Active”. For the same compound, in the series with Huh-7, the CC50 entry is on record as “Not Active”.
Take `O=C(O)CC(NC(=O)c1cc(-c2ccccc2)c(=O)n2c1sc1ccc(OC3CCCCC3)cc12)c1ccccc1` (racemic): the inhibition in the series with dengue virus type 2 [3] is 79.3%; in the series on dengue virus type 2 [6], 96.2%. The selectivity ratio in series [1] was 20; in [2], 83. Also, the EC50 was 1.2 µM with dengue virus type 2 [5] and 5 µM in the series on Zika virus [9]. Besides, the IC50 in series [7] (read-out: IC50) was determined as 10.4 µM. The 50% cytotoxic concentration (CC50) at 48 h in series [8] amounted to 100 µM.
For the compound `C[C@@H](CO)NC(=O)c1cc(-c2ccccc2)c(=O)n2c1sc1ccc(OC3CCCCC3)cc12`, the inhibition entry in the series with dengue virus type 2 [3] was “inactive”. For the same compound, the selectivity ratio in [1] amounted to 2.6; in [2], 20. For the same compound, the half-maximal effective concentration (EC50) in the series with dengue virus type 2 [5] was found to be 1.1 µM; in the series with Zika virus [9] it was 8.1 µM. In addition, the inhibition with dengue virus type 2 [6] was found to be 42.5%. The IC50 entry in series [7] was “Not Active”. In addition, the CC50 at 48 h in [8] turned out to be 21.7 µM.
Take `CC(CC(=O)O)NC(=O)c1cc(-c2ccccc2)c(=O)n2c1sc1ccc(OC3CCCCC3)cc12` (racemic): the values for the Activity with dengue virus type 2 [10] and in the series on Zika virus [4] were 68.1% and 29%, respectively. The results for the inhibition with dengue virus type 2 [3] and in the series on dengue virus type 2 [6] were 22.7% and 69.3%, respectively. Moreover, the IC50 result in series [7] is “Not Active”. The CC50 entry in the series with Huh-7 was “Not Active”.
For `CC(C)C(CC(=O)O)NC(=O)c1cc(-c2ccccc2)c(=O)n2c1sc1ccc(OC3CCCCC3)cc12` (racemic), the inhibition in the series on dengue virus type 2 [3] is 75%; in the series with dengue virus type 2 [6], 92.8%. Besides, in the series on Zika virus [4], the Activity is given as 47.4%. In the series with dengue virus type 2 [5], the EC50 is 8.4 µM. In series [7] (read-out: IC50), the IC50 is 22.1 µM. The 50% cytotoxic concentration (CC50) at 48 h in series [8] amounted to 100 µM. In addition, the selectivity ratio in [2] was 12.
On to `CC(C)(CC(=O)O)NC(=O)c1cc(-c2ccccc2)c(=O)n2c1sc1ccc(OC3CCCCC3)cc12`, for which the values for the inhibition in the series on dengue virus type 2 [3] and in the series on dengue virus type 2 [6] were 81.5% and 95.9%, respectively. In addition, the Activity in the series with Zika virus [4] was 10.6%. Moreover, the EC50 in the series with dengue virus type 2 [5] amounted to 3.1 µM. In series [7] (read-out: IC50), the IC50 was 23.2 µM. For the same compound, in series [8], the 50% cytotoxic concentration (CC50) at 48 h was 100 µM. For the same compound, in series [2], the selectivity ratio was determined as 32.
Take `NC(=O)CCNC(=O)c1cc(-c2ccccc2)c(=O)n2c1sc1ccc(OC3CCCCC3)cc12`: in the series on dengue virus type 2 [3], the inhibition entry is “inactive”. In addition, the selectivity ratio in [1] is 7.1; in [2] it was 58. In addition, the EC50 with dengue virus type 2 [5] was determined as 0.9 µM; with Zika virus [9], 7.3 µM. Also, the inhibition with dengue virus type 2 [6] was 37.2%. The concentration for half-maximal inhibition (IC50) entry in series [7] is given as “Not Active”. Moreover, the CC50 at 48 h in series [8] was determined as 52.3 µM.
